Experimental data: ChEMBL document CHEMBL4376875, “Synthesis and Biological Evaluation of B-Cell Lymphoma 6 Inhibitors of N-Phenyl-4-pyrimidinamine Derivatives Bearing Potent Activities against Tumor Growth” (J Med Chem, 2020)
The source made the active and inactive calls. The calls are words filed in the database; no cut-off is given here.

How the values were obtained:
[1] = target: B-cell lymphoma 6 protein (Homo sapiens, UniProt P41182, C67R/C84N/C8Q); experiment: Inhibition of recombinant human C-terminal GST-tagged BCL6 BTB domain C8Q/C67R/C84N triple mutant expressed in Escherichia coli BL21 (DE3) cells assessed as reduction in SMRT/BTB domain interaction incubated for 1 hr by HTRF assay
[2] = system: SUD4; experiment: Antiproliferative activity against human SUDHL4 cells assessed as reduction in cell viability incubated for 72 hrs by CCK8 assay; details: SU-DHL-4, 72 h
[3] = system: Farage; experiment: Antiproliferative activity against human Farage cells assessed as reduction in cell viability incubated for 72 hrs by CCK8 assay
[4] = system: DOHH-2; experiment: Antiproliferative activity against human DOHH2 cells assessed as reduction in cell viability incubated for 72 hrs by CCK8 assay; details: DOHH-2, 72 h
[5] = system: OCI-Ly7; experiment: Antiproliferative activity against human OCI-LY7 cells assessed as reduction in cell viability incubated for 72 hrs by CCK8 assay; details: OCI-Ly7, 72 h
[6] = system: Toledo; experiment: Antiproliferative activity against BCL6-negative human Toledo cells assessed as reduction in cell viability incubated for 72 hrs by CCK8 assay
[7] = system: L02; experiment: Cytotoxicity against human LO2 cells assessed as reduction in cell viability incubated for 72 hrs by CCK8 assay; details: L02, 72 h
[8] = Cytotoxicity against HAF cells assessed as reduction in cell viability incubated for 72 hrs by CCK8 assay; details: Homo sapiens
[9] = system: NCM460; experiment: Cytotoxicity against human NCM460 cells assessed as reduction in cell viability incubated for 72 hrs by CCK8 assay; details: NCM460, 72 h
[10] = system: PNT1A; experiment: Cytotoxicity against human PNT1A cells assessed as reduction in cell viability incubated for 72 hrs by CCK8 assay
[11] = system: SUD4; experiment: Induction of apoptosis in human SUDHL4 cells assessed as late apoptotic cells at 0.625 uM incubated for 48 hrs by annexin V-FITC and propidium iodide staining based flow cytometry analysis (reference value: 1.39%); type: functional
[12] = system: SUD4; experiment: Induction of apoptosis in human SUDHL4 cells assessed as late apoptotic cells at 1.25 uM incubated for 48 hrs by annexin V-FITC and propidium iodide staining based flow cytometry analysis (reference value: 1.39%); type: functional
[13] = system: SUD4; experiment: Induction of apoptosis in human SUDHL4 cells assessed as late apoptotic cells at 2.5 uM incubated for 48 hrs by annexin V-FITC and propidium iodide staining based flow cytometry analysis (reference value: 1.39%); type: functional
[14] = system: SUD4; experiment: Induction of apoptosis in human SUDHL4 cells assessed as early apoptotic cells at 0.625 uM incubated for 48 hrs by annexin V-FITC and propidium iodide staining based flow cytometry analysis (reference value: 2.62%); type: functional
[15] = system: SUD4; experiment: Induction of apoptosis in human SUDHL4 cells assessed as early apoptotic cells at 1.25 uM incubated for 48 hrs by annexin V-FITC and propidium iodide staining based flow cytometry analysis (reference value: 2.62%); type: functional
[16] = system: SUD4; experiment: Induction of apoptosis in human SUDHL4 cells assessed as early apoptotic cells at 2.5 uM incubated for 48 hrs by annexin V-FITC and propidium iodide staining based flow cytometry analysis (reference value: 2.62%); type: functional
[17] = system: Mus musculus; experiment: In vivo inhibition of GC formation in NP-CGG immunized C57BL/6 mouse assessed as splenic GC B cells (GL7+FAS+B220+) at 50 mg/kg/day, ip for 12 days starting from 2 days after NP-CGG addition by flow cytometry (reference value: 1.97%); type: functional; parameters: scale not given: the % may be the effect or the level left
[18] = system: Farage; experiment: Antiproliferative activity against human Farage cells transfected with lentivirus expressing BCL6 shRNA assessed as reduction in cell viability at 10 to 80 uM incubated for 72 hrs by CCK8 assay; type: functional, cell-based
[19] = system: Farage; experiment: Antiproliferative activity against human Farage cells transfected with empty vector lentivirus assessed as reduction in cell viability at 10 to 80 uM incubated for 72 hrs by CCK8 assay; type: functional, cell-based
Method in brief: (§1)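 Lentivirus made by transfection; supernatant collected at 48 h and 72 h. DLBCL cells infected with virus plus 8 μg/mL polybrene for 48 h, then selected in RPMI 1640 with 2 μg/mL puromycin. Transduced cells seeded at 2 × 10⁴ cells/well and exposed to compound for 72 h. CCK8 added, 1-2 h at 37 °C, absorbance read at 450 nm. Run in triplicate.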

[20] = system: Toledo; experiment: Antiproliferative activity against human Toledo cells transfected with lentivirus overexpressing BCL6 assessed as reduction in cell viability up to 20 uM incubated for 72 hrs by CCK8 assay; type: functional, cell-based; method in brief: as §1
[21] = organism: Mus musculus; details: C57BL/6, 50 mg/kg
[22] = system: SUD4; experiment: Antiproliferative activity against human SUDHL4 cells assessed as living cells and S phase cells at 2.5 uM incubated for 48 hrs by Edu based flow cytometry analysis (reference value: 48.3%)
[23] = system: SUD4; experiment: Antiproliferative activity against human SUDHL4 cells assessed as living cells and S phase cells at 1.25 uM incubated for 48 hrs by Edu based flow cytometry analysis (reference value: 48.3%)
[24] = system: SUD4; experiment: Antiproliferative activity against human SUDHL4 cells assessed as living cells and S phase cells at 0.625 uM incubated for 48 hrs by Edu based flow cytometry analysis (reference value: 48.3%)
[25] = target: B-cell lymphoma 6 protein (Homo sapiens, UniProt P41182); experiment: Binding affinity to lateral groove of BCL6 BTB domain (unknown origin)
Method in brief: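 GST-tagged BCL6 protein was expressed in E. coli BL21(DE3), purified on glutathione Sepharose, dialysed into PBS and used for biolayer interferometry. GST biosensors were hydrated 10 min in kinetics buffer (1× PBS, 0.02% Tween 20), given a 60 s baseline, then loaded with BCL6-GST at 50 ng/mL for 300-600 s. After a second 60 s baseline, sensors were dipped into serially diluted compound.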

[26] = system: Toledo; experiment: Antiproliferative activity against human Toledo cells transfected with empty vector lentivirus assessed as reduction in cell viability up to 20 uM incubated for 72 hrs by CCK8 assay; type: functional, cell-based; method in brief: as §1

In the case of `COc1ccc(Nc2nc(N3C[C@@H](C)N[C@@H](C)C3)ncc2F)cc1NC(=O)c1ccc(Br)o1`, the IC50 [1] is reported as > 20 µM.
In the case of `COc1ccc(Nc2nc(N3C[C@@H](C)N[C@@H](C)C3)ncc2F)cc1NC(=O)c1ccc(Br)s1`, the IC50 [1] is reported as > 20 µM.
With `COc1cc(Nc2nc(N3C[C@@H](C)N[C@@H](C)C3)ncc2F)ccc1NC(=O)c1ccc(Br)s1` the IC50 [1] was > 10 µM.
In the case of `COc1ccc(Nc2nc(N(CC(C)C)CC(C)C)ncc2F)cc1Cl`, the IC50 [1] is reported as > 10 µM.
With `O=C(O)CCN1C(=O)/C(=C2/C(=O)Nc3ccc(Cl)cc32)SC1=S` the IC50 [2] was 51.3 µM, the IC50 [3] was 33.9 µM and the IC50 [4] was 35.1 µM. For the same compound, the IC50 [5] was 39 µM, the IC50 [6] was 65.3 µM and the IC50 [7] was > 100 µM. For the same compound, the IC50 [8] was > 100 µM, the IC50 [9] was > 100 µM and the IC50 [10] was > 100 µM. The Activity [11] was 1.81%, the Activity [12] was 1.73% and the Activity [13] was 1.96%. For the same compound, the Activity [14] was 2.86%, the Activity [15] was 2.62% and the Activity [16] was 3.19%. The Activity [17] was 0.73%, the Activity [18] was “Active” and the Activity [19] was “Active”. The Activity [20] was “Active”, the inhibition [21] was “Active” and the Activity [22] was 47.4%. It also gave an Activity [23] of 45.1% and an Activity [24] of 48.5%.
With `CCCCNc1ncc(F)c(Nc2ccc(OC)c(Cl)c2)n1` the IC50 [1] was > 10 µM.
In the case of `O=C(O)CC(C(=O)O)N1C(=O)/C(=C2/C(=O)Nc3ccc(Br)cc32)SC1=S` (stereo not drawn), the Kd [25] is reported as 138 µM.
Compound `O=C1Cc2cc(Nc3nc(NCc4cccnc4)ncc3Cl)ccc2N1` has an IC50 [2] of 24.3 µM, an IC50 [3] of 33.5 µM and an IC50 [4] of 47.6 µM. The IC50 [5] was 33.9 µM, the IC50 [6] was 39.5 µM and the IC50 [7] was > 100 µM. For the same compound, the IC50 [8] was > 100 µM, the IC50 [9] was > 100 µM and the IC50 [10] was > 100 µM. It also gave an Activity [11] of 1.89%, an Activity [12] of 1.97% and an Activity [13] of 1.74%. For the same compound, the Activity [14] was 3.11%, the Activity [15] was 3.43% and the Activity [16] was 3.15%. The Activity [18] was “Active”, the Activity [19] was “Active” and the Activity [26] was “Active”. The Activity [20] was “Active”, the Activity [22] was 41.2% and the Activity [23] was 41.6%. The Activity [24] was 43.4%.
With `COc1ccc(Nc2nc(N3C[C@H](C)C[C@H](C)C3)ncc2F)cc1Cl` the IC50 [1] was > 10 µM.
For `COc1cc(Nc2nc(N3C[C@@H](C)N[C@@H](C)C3)ncc2F)ccc1NC(=O)c1ccc(Br)o1`, the IC50 [1] was > 10 µM.
